Experimental data from ChEMBL document CHEMBL1212820, “Novel hinge binder improves activity and pharmacokinetic properties of BRAF inhibitors” (J Med Chem, 2010).
pIC50: −log10 of the molar value.

Legend:
[1] = Growth inhibition of human WM266.4 cells expressing BRAF V600E mutant after 5 days by SRB assay; format: functional; details: WM 266-4, 120 h
Method in brief: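 Antiproliferative SRB assay in WM266.4 (BRAF mutant), WM1361 (NRAS mutant) and D24 (BRAF/NRAS wild-type) melanoma cells, with GI50 derived from the assay.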

[2] = target: T1, Serine/threonine-protein kinase B-raf (Homo sapiens, UniProt P15056, V600E); assay: Inhibition of B-Raf V600E mutant
T1 sequence (P15056 2-766 V600E limits assumed): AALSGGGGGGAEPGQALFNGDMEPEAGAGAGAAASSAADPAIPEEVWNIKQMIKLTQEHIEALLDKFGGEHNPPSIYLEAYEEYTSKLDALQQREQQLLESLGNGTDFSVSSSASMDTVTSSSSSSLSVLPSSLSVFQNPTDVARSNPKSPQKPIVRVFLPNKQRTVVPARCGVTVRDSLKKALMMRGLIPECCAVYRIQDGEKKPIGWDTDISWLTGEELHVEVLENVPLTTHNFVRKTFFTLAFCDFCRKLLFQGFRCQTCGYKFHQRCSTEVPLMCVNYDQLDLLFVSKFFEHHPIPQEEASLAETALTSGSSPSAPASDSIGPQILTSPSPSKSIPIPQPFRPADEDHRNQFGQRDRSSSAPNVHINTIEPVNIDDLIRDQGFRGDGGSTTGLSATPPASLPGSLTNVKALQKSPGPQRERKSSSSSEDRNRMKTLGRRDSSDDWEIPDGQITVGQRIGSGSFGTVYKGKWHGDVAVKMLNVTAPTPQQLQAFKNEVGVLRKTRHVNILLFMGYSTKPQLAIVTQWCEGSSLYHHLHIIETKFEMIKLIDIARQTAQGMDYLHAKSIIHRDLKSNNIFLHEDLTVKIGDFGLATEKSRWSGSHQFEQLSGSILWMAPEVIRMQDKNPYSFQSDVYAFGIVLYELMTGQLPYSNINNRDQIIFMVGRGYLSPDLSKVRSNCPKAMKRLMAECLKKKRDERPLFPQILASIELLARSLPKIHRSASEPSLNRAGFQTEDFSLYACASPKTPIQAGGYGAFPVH
Method in brief: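 Enzymatic IC50 determined in vitro against purified V600E BRAF.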

[3] = target: T1, Serine/threonine-protein kinase B-raf; assay: Inhibition of BRAF V600E mutant-mediated ERK phosphorylation in human WM266.4 cells; format: cell-based
Method in brief: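 Cellular IC50 for inhibition of phosphoERK formation.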

Work on `CN(C)Cc1nc2c(Oc3ccc(NC(=O)Nc4cc(C(F)(F)F)ccc4F)c(F)c3)ccnc2[nH]1` yielded a GI50 [1] of 1400 nM, a pIC50 [2] of 6.14 and a pIC50 [3] of under 5.00.
Work on `Cc1ccc(-n2nc(C(C)(C)C)cc2NC(=O)Nc2ccc(Oc3ccnc4[nH]nnc34)cc2F)cc1` yielded a GI50 [1] of 1980 nM, a pIC50 [2] of 5.86 and a pIC50 [3] of 5.51.
Molecule `CC(C)(C)c1cc(NC(=O)Nc2cccc(Oc3ccnc4ncc(=O)[nH]c34)c2)n(-c2ccccc2)n1` has a GI50 [1] of 1600 nM, a pIC50 [2] of 6.19 and a pIC50 [3] of 5.77.
With `Cc1nc2c(Oc3cccc(NC(=O)c4cccc(C(C)(C)C)c4)c3)ccnc2[nH]c1=O` the GI50 [1] was 890 nM, the pIC50 [2] was 8.00 and the pIC50 [3] was 5.84.
In the case of `Cc1ccc(-n2nc(C(C)(C)C)cc2NC(=O)Nc2ccc(Oc3ccnc4nc(N)c(=O)[nH]c34)cc2F)cc1`, the GI50 [1] was 128 nM, the pIC50 [2] was 6.65 and the pIC50 [3] was 7.15.
With `Cc1nc2nccc(Oc3ccc(NC(=O)Nc4cc(C(C)(C)C)nn4-c4ccccc4)c(F)c3)c2[nH]c1=O` the GI50 [1] was 430 nM, the pIC50 [2] was 5.07 and the pIC50 [3] was 6.41.
Molecule `O=C(Nc1ccc(Cl)c(C(F)(F)F)c1)Nc1ccc(Oc2ccnc3ncc(=O)[nH]c23)cc1F` has a GI50 [1] of 3900 nM, a pIC50 [2] of 7.23 and a pIC50 [3] of 4.80.
With `Cc1nc2nccc(Oc3ccc(NC(=O)Nc4cc(C(F)(F)F)ccc4F)c4ccccc34)c2[nH]c1=O` the GI50 [1] was 8500 nM, the pIC50 [2] was 6.97 and the pIC50 [3] was 5.47.
Work on `CSc1cc(Oc2ccnc3[nH]c(=O)c(=O)[nH]c23)ccc1NC(=O)Nc1cc(C(F)(F)F)ccc1F` yielded a GI50 [1] of 190 nM, a pIC50 [2] of 8.70 and a pIC50 [3] of 6.26.
Work on `O=C(Nc1ccc(Oc2ccnc3[nH]c(S)nc23)cc1F)Nc1cc(C(F)(F)F)ccc1F` yielded a GI50 [1] of 970 nM, a pIC50 [2] of 7.77 and a pIC50 [3] of 4.89.
Molecule `O=C(Nc1ccc(Oc2ccnc3ncc(=O)[nH]c23)cc1F)Nc1cc(C(F)(F)F)ccc1F` has a GI50 [1] of 1800 nM, a pIC50 [2] of 7.12 and a pIC50 [3] of 4.16.
Molecule `Nc1nc2c(Oc3ccc(NC(=O)Nc4cc(C(F)(F)F)ccc4F)c4ccccc34)ccnc2[nH]c1=O` has a GI50 [1] of 15 nM, a pIC50 [2] of 8.30 and a pIC50 [3] of 7.31.
In the case of `O=C(Nc1cc(C(F)(F)F)ccc1F)Nc1ccc(Oc2ccnc3[nH]c(=O)c(C(F)(F)F)nc23)c2ccccc12`, the GI50 [1] was over 10000 nM, the pIC50 [2] was 6.87 and the pIC50 [3] was under 5.00.
`Cc1ccc(-n2nc(C(C)(C)C)cc2NC(=O)Nc2cccc(Oc3ccnc4ncc(=O)[nH]c34)c2)cc1` gave a GI50 [1] of 345 nM, a pIC50 [2] of 6.24 and a pIC50 [3] of 6.11.
With `O=C(Nc1ccc(Oc2ccnc3[nH]cnc23)cc1F)Nc1cc(C(F)(F)F)ccc1F` the GI50 [1] was 4850 nM, the pIC50 [2] was 7.38 and the pIC50 [3] was 5.07.
In the case of `O=C(Nc1ccc(Oc2ccnc3ncc(=O)[nH]c23)cc1)Nc1ccc(Cl)c(C(F)(F)F)c1`, the GI50 [1] was 8800 nM, the pIC50 [2] was 5.89 and the pIC50 [3] was under 4.00.
`CC(C)(C)c1cc(NC(=O)Nc2ccc(Oc3ccnc4nc(N5CCOCC5)cnc34)cc2F)n(-c2ccccc2)n1` gave a GI50 [1] of 428 nM, a pIC50 [2] of 5.09 and a pIC50 [3] of 6.12.
`CSc1cc(Oc2ccnc3[nH]c(=O)c(C)nc23)ccc1NC(=O)Nc1cc(C(C)(C)C)nn1-c1ccc(C)cc1` showed a GI50 [1] of 3 nM, a pIC50 [2] of 7.62 and a pIC50 [3] of 8.22.
In the case of `O=C(Nc1cccc(Oc2ccnc3ncc(=O)[nH]c23)c1)c1cccc(OC(F)(F)F)c1`, the GI50 [1] was 6800 nM, the pIC50 [2] was 6.51 and the pIC50 [3] was 4.43.
Work on `CSc1cc(Oc2ccnc3ncc(=O)[nH]c23)ccc1NC(=O)Nc1cc(C(F)(F)F)ccc1F` yielded a GI50 [1] of 5000 nM, a pIC50 [2] of 6.61 and a pIC50 [3] of 5.18.
`O=C(Nc1cccc(Oc2ccnc3[nH]c(=O)cnc23)c1)Nc1cc(C(F)(F)F)ccc1F` gave a GI50 [1] of 10000 nM, a pIC50 [2] of 7.40 and a pIC50 [3] of 5.00.
Molecule `Cc1ccc(-n2nc(C(C)(C)C)cc2NC(=O)Nc2ccc(Oc3ccnc4[nH]c(=O)c(N)nc34)c3ccccc23)cc1` has a GI50 [1] of 77 nM, a pIC50 [2] of 6.82 and a pIC50 [3] of 8.15.
Molecule `Cc1ccc(-n2nc(C(C)(C)C)cc2NC(=O)Nc2ccc(Oc3ccnc4[nH]c(=O)[nH]c34)cc2F)cc1` has a GI50 [1] of 46 nM.
With `CSc1cc(Oc2ccnc3[nH]c(=O)[nH]c23)ccc1NC(=O)Nc1cc(C(C)(C)C)nn1-c1ccc(C)cc1` the GI50 [1] was 16 nM.
